Measurements as given in ChEMBL document CHEMBL1671756, “In vitro and in vivo antifungal susceptibilities of the Mucoralean fungus Cunninghamella” (2010).
≈ marks a conversion by molar mass, not a printed value. Calls of active or inactive are those of the source. The rule behind the calls is not given here.

Assays:
[1] = Antifungal activity against Cunninghamella echinulata FMR 10973 after 24 hrs by broth microdilution method; format: functional
How it was run: (§1)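 CLSI broth microdilution for filamentous fungi. Isolates were stored at −80°C and subcultured on potato dextrose agar at 35°C. MICs were read after 24 h. […] The QC strain was Paecilomyces variotii ATCC 36257.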

[2] = tested on: Cunninghamella bertholletiae; experiment: Antifungal activity against Cunninghamella bertholletiae FMR-9598 after 24 hrs by broth microdilution method; format: functional; settings: FMR-9598, 24 h; how it was run: as §1
[3] = tested on: Cunninghamella bertholletiae; experiment: Antifungal activity against Cunninghamella bertholletiae UTHSC 03-2241 after 24 hrs by broth microdilution method; format: functional; settings: UTHSC 03-2241, 24 h; how it was run: as §1
[4] = tested on: Cunninghamella bertholletiae; experiment: Antifungal activity against Cunninghamella bertholletiae UTHSC 05-2275 after 24 hrs by broth microdilution method; format: functional; settings: UTHSC 05-2275, 24 h; how it was run: as §1
[5] = Antifungal activity against Cunninghamella echinulata UTHSC 01-2298 after 24 hrs by broth microdilution method; format: functional; how it was run: as §1
[6] = Antifungal activity against Cunninghamella echinulata UTHSC 03-3725 after 24 hrs by broth microdilution method; format: functional; how it was run: as §1
[7] = Antifungal activity against Cunninghamella echinulata FMR 10974 after 24 hrs by broth microdilution method; format: functional; how it was run: as §1
[8] = tested on: Cunninghamella bertholletiae; experiment: Antifungal activity against Cunninghamella bertholletiae UTHSC 06-1945 after 24 hrs by broth microdilution method; format: functional; settings: UTHSC 06-1945, 24 h; how it was run: as §1
[9] = tested on: Cunninghamella bertholletiae; experiment: Antifungal activity against Cunninghamella bertholletiae UTHSC 04-2581 after 24 hrs by broth microdilution method; format: functional; settings: UTHSC 04-2581, 24 h; how it was run: as §1
[10] = tested on: Cunninghamella bertholletiae; experiment: Antifungal activity against Cunninghamella bertholletiae UTHSC 05-2275 infected in neutropenic OF1 mouse assessed as decreased fungal load in kidney at 50 mg/kg, po bid administered 1 day post infection measured after 4 to 5 days relative to untreated control; format: functional, organism-based; design: dose 50 mg/kg
How it was run: (§2)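 Neutropenic male OF1 mice (cyclophosphamide 200 mg/kg i.p. + 5-fluorouracil 150 mg/kg i.v., day −1) were infected i.v. with 1 × 10⁴ CFU. Ten mice per group were treated from day 1 and killed by CO₂ on day 5, or on day 4 if moribund. Half of each brain, lung and kidney was homogenized in 1 ml saline. Ten-fold dilutions were plated on PDA for 24 h at 35°C and counted as log₁₀ CFU/g.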

[11] = tested on: Cunninghamella bertholletiae; experiment: Antifungal activity against Cunninghamella bertholletiae UTHSC 05-2275 infected in neutropenic OF1 mouse assessed as decreased fungal load in lung at 25 mg/kg, po bid administered 1 day post infection measured after 4 to 5 days relative to untreated control; format: functional, organism-based; design: dose 25 mg/kg; how it was run: as §2
[12] = tested on: Cunninghamella bertholletiae; experiment: Antifungal activity against Cunninghamella bertholletiae UTHSC 05-2275 infected in diabetic OF1 mouse assessed as increase in mouse survival rate at 50 mg/kg, po bid administered 1 day after infection for 7 days relative to untreated control; format: functional, organism-based; design: dose 50 mg/kg
How it was run: (§3)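 Male OF1 mice were made diabetic with streptozocin 210 mg/kg i.p. Diabetes was confirmed by blood glucose >250 mg/dl at day 10. Challenge was 1 × 10⁵ CFU in 0.2 ml saline i.v. (tail vein), with ceftazidime 5 mg/day s.c. on days 1–7. Treatment began 1 day after challenge for 7 days. There were 10 mice/group, checked daily for 20 days. Kaplan-Meier analysis with log-rank comparison.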

[13] = tested on: Cunninghamella bertholletiae; experiment: Antifungal activity against Cunninghamella bertholletiae UTHSC 05-2275 infected in neutropenic OF1 mouse assessed as decreased fungal load in lung at 50 mg/kg, po bid administered 1 day post infection measured after 4 to 5 days relative to untreated control; format: functional, organism-based; design: dose 50 mg/kg; how it was run: as §2
[14] = tested on: Cunninghamella bertholletiae; experiment: Antifungal activity against Cunninghamella bertholletiae UTHSC 05-2275 infected in neutropenic OF1 mouse assessed as increase in mouse survival rate at 25 mg/kg, po bid administered 1 day after infection for 7 days relative to untreated control
[15] = tested on: Cunninghamella bertholletiae; experiment: Antifungal activity against Cunninghamella bertholletiae UTHSC 05-2275 infected in neutropenic OF1 mouse assessed as decreased fungal load in kidney at 25 mg/kg, po bid administered 1 day post infection measured after 4 to 5 days relative to untreated control; format: functional, organism-based; design: dose 25 mg/kg; how it was run: as §2
[16] = tested on: Cunninghamella bertholletiae; experiment: Antifungal activity against Cunninghamella bertholletiae UTSCH 05-2275 infected in diabetic OF1 mouse assessed as decreased fungal load in kidney at 50 mg/kg, po bid administered 1 day post infection measured after 4 to 5 days relative to untreated control; format: functional, organism-based; design: dose 50 mg/kg
How it was run: (§4)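 Diabetic OF1 mice (streptozocin 210 mg/kg i.p.; glucose >250 mg/dl) were infected i.v. with 1 × 10⁵ CFU, with ceftazidime cover. Ten per group were treated from day 1 and killed day 5, or day 4 if moribund. Half-organ homogenates (brain, lung, kidney) in 1 ml saline were serially diluted 10-fold on PDA, incubated 24 h at 35°C, and reported as log₁₀ CFU/g tissue.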

[17] = tested on: Cunninghamella bertholletiae; experiment: Antifungal activity against Cunninghamella bertholletiae UTHSC 05-2275 infected in neutropenic OF1 mouse assessed as increase in mouse survival rate at 50 mg/kg, po bid administered 1 day after infection for 7 days relative to untreated control; format: functional, organism-based; design: dose 50 mg/kg
How it was run: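 Male OF1 mice (~30 g) were made neutropenic with cyclophosphamide 200 mg/kg i.p. plus 5-fluorouracil 150 mg/kg i.v. 1 day before challenge. Challenge was 1 × 10⁴ CFU sporangiospores in 0.2 ml saline via the lateral tail vein. Mice got ceftazidime 5 mg/day s.c. on days 1–7. Dosing started 24 h post-challenge for 7 days. There were 10 mice/group, observed daily for 20 days. Kaplan-Meier analysis with log-rank test.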

[18] = tested on: Cunninghamella bertholletiae; experiment: Antifungal activity against Cunninghamella bertholletiae UTSCH 05-2275 infected in diabetic OF1 mouse assessed as decreased fungal load in lung at 50 mg/kg, po bid administered 1 day post infection measured after 4 to 5 days relative to untreated control; format: functional, organism-based; design: dose 50 mg/kg; how it was run: as §4
[19] = tested on: Cunninghamella bertholletiae; experiment: Antifungal activity against Cunninghamella bertholletiae UTHSC 05-2275 infected in diabetic OF1 mouse assessed as increase in mouse survival rate at 25 mg/kg, po bid administered 1 day after infection for 7 days relative to untreated control; format: functional, organism-based; design: dose 25 mg/kg; how it was run: as §3

| Compound | MIC [1] [µg/mL] | MIC [2] [µg/mL] | MIC [3] [µg/mL] | MIC [4] [µg/mL] | MIC [5] [µg/mL] | MIC [6] [µg/mL] | MIC [7] [µg/mL] | MIC [8] [µg/mL] | MIC [9] [µg/mL] | Activity [10] | Activity [11] | Activity [12] | Activity [13] | Activity [14] | Activity [15] | Activity [16] | Activity [17] | Activity [18] | Activity [19] |
| --- | --- | --- | --- | --- | --- | --- | --- | --- | --- | --- | --- | --- | --- | --- | --- | --- | --- | --- | --- |
| CC[C@H](C)C[C@H](C)CCCCCCCCC(=O)N[C@H]1C[C@@H](O)[C@@H](NCCN)NC(=O)[C@@H]2[C@@H](O)CCN2C(=O)[C@H]([C@H](O)CCN)NC(=O)[C@H]([C@H](O)[C@@H](O)c2ccc(O)cc2)NC(=O)[C@@H]2C[C@@H](O)CN2C(=O)[C@H]([C@@H](C)O)NC1=O [CASPOFUNGIN] | > 16 | > 16 | > 16 | > 16 | > 16 | > 16 | > 16 | > 16 | > 16 |  |  |  |  |  |  |  |  |  |  |
| CCC(C)n1ncn(-c2ccc(N3CCN(c4ccc(OCC5COC(Cn6cncn6)(c6ccc(Cl)cc6Cl)O5)cc4)CC3)cc2)c1=O (stereo not given) [ITRACONAZOLE] | > 16 | 8 (≈ 11.3 µM) | 1 (≈ 1.42 µM) | 2 (≈ 2.83 µM) | > 16 | 2 (≈ 2.83 µM) | > 16 | 2 (≈ 2.83 µM) | 1 (≈ 1.42 µM) | inactive | Active | Active | Active | inactive | inactive | inactive | Active | Active | inactive |
| C[C@@H](c1nc(-c2ccc(C#N)cc2)cs1)[C@](O)(Cn1cncn1)c1ccc(F)cc1F [RAVUCONAZOLE] | > 16 | > 16 | > 16 | > 16 | > 16 | > 16 | > 16 | > 16 | > 16 |  |  |  |  |  |  |  |  |  |  |
| CN(C/C=C/C#CC(C)(C)C)Cc1cccc2ccccc12 [TERBINAFINE] | 0.06 (≈ 0.206 µM) | 0.06 (≈ 0.206 µM) | 0.03 (≈ 0.103 µM) | 0.06 (≈ 0.206 µM) | 0.06 (≈ 0.206 µM) | 0.03 (≈ 0.103 µM) | 0.06 (≈ 0.206 µM) | 0.03 (≈ 0.103 µM) | 0.03 (≈ 0.103 µM) |  |  |  |  |  |  |  |  |  |  |
| C[C@@H](c1ncncc1F)[C@](O)(Cn1cncn1)c1ccc(F)cc1F [VORICONAZOLE] | > 16 | > 16 | 8 (≈ 22.9 µM) | 16 (≈ 45.8 µM) | > 16 | > 16 | > 16 | 16 (≈ 45.8 µM) | 16 (≈ 45.8 µM) |  |  |  |  |  |  |  |  |  |  |
